Data published in ChEMBL document CHEMBL5724801, “EUbOPEN Chemogenomics Library - Multiplex” (2024).
“And” between values parts separate entries of the source, which are not always exact repeats. Identical values can stand only once.

Tested on: HEK-293T
Test: Multiplex assay against HEK293T
Type: toxicity, cell-based
Conditions: human
Procedure, shortened: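 Tubulin, mitochondrial-mass and membrane-permeability phenotypes are per cents of healthy-nucleus cells. Cells were gated by CellPathfinder machine learning into Hoechst high-intensity objects or normal cells, normal cells into healthy, pyknosed or fragmented nuclei, and pyknosed cells into mitotic or apoptotic. Before that, live cells stained at seeding with Hoechst33342, BioTracker Green Microtubule Cytoskeleton Dye, MitoTracker Red and Annexin V Alexa Fluor 680 were imaged on a CQ1 microscope at 37°C and 5% CO2 after compound addition.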

[1] = 12 h, 1 µM, compound concentration 1 uM
[2] = 12 h, 10 µM, compound concentration 10 uM
[3] = 24 h, 1 µM, compound concentration 1 uM
[4] = 24 h, 10 µM, compound concentration 10 uM
[5] = 48 h, 1 µM, compound concentration 1 uM
[6] = 48 h, 10 µM, compound concentration 10 uM

Cl.Clc1ccc2nsnc2c1NC1=NCCN1 [TIZANIDINE HYDROCHLORIDE] was tested. Which “Population Apoptotic (%)” value [1] did it give?
The value was 39% and 44%.

And the “Population Fragmented Nuclei (%)” value [1]?
Its value is 9% and 2%.

And the “Population Healthy Nuclei (%)” value [1]?
The value was 80% and 83%.

What about the “Population Hoechst High Intensity Objects (%)” value [1] of the same molecule?
The value was 8% and 9%.

What about the “Population Membrane Permeable-Phenotype (%)” value [1] of the same molecule?
Its value is 0%.

What about the “Population Mitochondria Different-Phenotype (%)” value [1] of the same molecule?
The value was 36% and 62%.

And the “Population Mitotic Cells (%)” value [1]?
Its value is 60% and 55%.

What about the “Population Normal (%)” value [1] of the same molecule?
The value was 91% and 90%.

What about the “Population Pyknosed Nuclei (%)” value [1] of the same molecule?
The value was 9% and 13%.

What about the “Population Tubulin-Different-Phenotype (%)” value [1] of the same molecule?
The value was 26% and 20%.

What about the “Total Cell Count” value [1] of the same molecule?
The value was 474 and 373.

What about the “Population Apoptotic (%)” value [2] of the same molecule?
Its value is 30% and 46%.

What about the “Population Fragmented Nuclei (%)” value [2] of the same molecule?
Its value is 9% and 7%.

And the “Population Healthy Nuclei (%)” value [2]?
Its value is 80% and 79%.

What about the “Population Hoechst High Intensity Objects (%)” value [2] of the same molecule?
The value was 6% and 4%.

And the “Population Membrane Permeable-Phenotype (%)” value [2]?
The value was 0%.

What about the “Population Mitochondria Different-Phenotype (%)” value [2] of the same molecule?
The value was 45% and 67%.

And the “Population Mitotic Cells (%)” value [2]?
Its value is 70% and 53%.

And the “Population Normal (%)” value [2]?
The value was 93% and 95%.

What about the “Population Pyknosed Nuclei (%)” value [2] of the same molecule?
The value was 9% and 13%.

And the “Population Tubulin-Different-Phenotype (%)” value [2]?
Its value is 32% and 27%.

What about the “Total Cell Count” value [2] of the same molecule?
Its value is 450 and 343.

What about the “Population Apoptotic (%)” value [3] of the same molecule?
Its value is 32% and 45%.

And the “Population Fragmented Nuclei (%)” value [3]?
Its value is 11% and 10%.

What about the “Population Healthy Nuclei (%)” value [3] of the same molecule?
The value was 79% and 80%.

What about the “Population Hoechst High Intensity Objects (%)” value [3] of the same molecule?
The value was 4% and 5%.

What about the “Population Membrane Permeable-Phenotype (%)” value [3] of the same molecule?
The value was 0%.

And the “Population Mitochondria Different-Phenotype (%)” value [3]?
Its value is 20% and 38%.

And the “Population Mitotic Cells (%)” value [3]?
The value was 67% and 54%.

And the “Population Normal (%)” value [3]?
Its value is 95% and 94%.

What about the “Population Pyknosed Nuclei (%)” value [3] of the same molecule?
Its value is 8%.

What about the “Population Tubulin-Different-Phenotype (%)” value [3] of the same molecule?
Its value is 17% and 15%.

And the “Total Cell Count” value [3]?
Its value is 597 and 434.

What about the “Population Apoptotic (%)” value [4] of the same molecule?
Its value is 32% and 29%.

What about the “Population Fragmented Nuclei (%)” value [4] of the same molecule?
The value was 11% and 10%.

And the “Population Healthy Nuclei (%)” value [4]?
Its value is 78% and 81%.

What about the “Population Hoechst High Intensity Objects (%)” value [4] of the same molecule?
Its value is 5% and 6%.

What about the “Population Membrane Permeable-Phenotype (%)” value [4] of the same molecule?
The value was 1% and 0%.

And the “Population Mitochondria Different-Phenotype (%)” value [4]?
The value was 23% and 46%.

And the “Population Mitotic Cells (%)” value [4]?
The value was 67% and 70%.

What about the “Population Normal (%)” value [4] of the same molecule?
The value was 94% and 93%.

And the “Population Pyknosed Nuclei (%)” value [4]?
Its value is 9% and 7%.

What about the “Population Tubulin-Different-Phenotype (%)” value [4] of the same molecule?
The value was 18%.

And the “Total Cell Count” value [4]?
Its value is 621 and 443.

What about the “Population Apoptotic (%)” value [5] of the same molecule?
Its value is 17% and 33%.

And the “Population Fragmented Nuclei (%)” value [5]?
The value was 16% and 14%.

What about the “Population Healthy Nuclei (%)” value [5] of the same molecule?
Its value is 77% and 79%.

And the “Population Hoechst High Intensity Objects (%)” value [5]?
Its value is 2% and 3%.

What about the “Population Membrane Permeable-Phenotype (%)” value [5] of the same molecule?
The value was 3% and 1%.

And the “Population Mitochondria Different-Phenotype (%)” value [5]?
Its value is 13% and 19%.

And the “Population Mitotic Cells (%)” value [5]?
The value was 82% and 66%.

And the “Population Normal (%)” value [5]?
The value was 97% and 96%.

What about the “Population Pyknosed Nuclei (%)” value [5] of the same molecule?
Its value is 6%.

What about the “Population Tubulin-Different-Phenotype (%)” value [5] of the same molecule?
The value was 10% and 7%.

What about the “Total Cell Count” value [5] of the same molecule?
Its value is 1005 and 661.

What about the “Population Apoptotic (%)” value [6] of the same molecule?
Its value is 24% and 25%.

And the “Population Fragmented Nuclei (%)” value [6]?
The value was 19% and 13%.

What about the “Population Healthy Nuclei (%)” value [6] of the same molecule?
The value was 74% and 81%.

What about the “Population Hoechst High Intensity Objects (%)” value [6] of the same molecule?
Its value is 3% and 5%.

And the “Population Membrane Permeable-Phenotype (%)” value [6]?
Its value is 1%.

And the “Population Mitochondria Different-Phenotype (%)” value [6]?
The value was 13% and 23%.

What about the “Population Mitotic Cells (%)” value [6] of the same molecule?
The value was 75%.

What about the “Population Normal (%)” value [6] of the same molecule?
The value was 96% and 94%.

And the “Population Pyknosed Nuclei (%)” value [6]?
The value was 5% and 4%.

And the “Population Tubulin-Different-Phenotype (%)” value [6]?
The value was 10% and 19%.

What about the “Total Cell Count” value [6] of the same molecule?
Its value is 995 and 600.

For Cc1ccc(F)cc1C(=O)Nc1ccc(C(=O)N2Cc3cccn3Cc3ccccc32)c(Cl)c1 [LIXIVAPTAN], which “Population Apoptotic (%)” value [1] is on record?
Its value is 36% and 40%.

And the “Population Fragmented Nuclei (%)” value [1]?
Its value is 5% and 6%.

What about the “Population Healthy Nuclei (%)” value [1] of the same molecule?
Its value is 83% and 74%.

What about the “Population Hoechst High Intensity Objects (%)” value [1] of the same molecule?
Its value is 7% and 5%.

What about the “Population Membrane Permeable-Phenotype (%)” value [1] of the same molecule?
Its value is 0%.

And the “Population Mitochondria Different-Phenotype (%)” value [1]?
Its value is 45% and 57%.

And the “Population Mitotic Cells (%)” value [1]?
The value was 63% and 60%.

And the “Population Normal (%)” value [1]?
The value was 92% and 94%.

What about the “Population Pyknosed Nuclei (%)” value [1] of the same molecule?
The value was 10% and 19%.

What about the “Population Tubulin-Different-Phenotype (%)” value [1] of the same molecule?
The value was 38% and 32%.

And the “Total Cell Count” value [1]?
The value was 486 and 335.

What about the “Population Apoptotic (%)” value [2] of the same molecule?
Its value is 46% and 50%.

What about the “Population Fragmented Nuclei (%)” value [2] of the same molecule?
Its value is 6%.

And the “Population Healthy Nuclei (%)” value [2]?
Its value is 70% and 67%.

What about the “Population Hoechst High Intensity Objects (%)” value [2] of the same molecule?
Its value is 10% and 6%.

What about the “Population Membrane Permeable-Phenotype (%)” value [2] of the same molecule?
The value was 0% and 1%.

And the “Population Mitochondria Different-Phenotype (%)” value [2]?
The value was 75% and 81%.

What about the “Population Mitotic Cells (%)” value [2] of the same molecule?
Its value is 53% and 50%.

And the “Population Normal (%)” value [2]?
The value was 89% and 93%.

And the “Population Pyknosed Nuclei (%)” value [2]?
Its value is 22% and 25%.

And the “Population Tubulin-Different-Phenotype (%)” value [2]?
The value was 78% and 67%.

What about the “Total Cell Count” value [2] of the same molecule?
Its value is 339 and 357.

What about the “Population Apoptotic (%)” value [3] of the same molecule?
Its value is 30% and 36%.

And the “Population Fragmented Nuclei (%)” value [3]?
The value was 9% and 10%.

What about the “Population Healthy Nuclei (%)” value [3] of the same molecule?
The value was 77% and 76%.

And the “Population Hoechst High Intensity Objects (%)” value [3]?
Its value is 5% and 7%.

What about the “Population Membrane Permeable-Phenotype (%)” value [3] of the same molecule?
The value was 0%.

And the “Population Mitochondria Different-Phenotype (%)” value [3]?
Its value is 30% and 42%.

What about the “Population Mitotic Cells (%)” value [3] of the same molecule?
The value was 69% and 63%.

And the “Population Normal (%)” value [3]?
The value was 94% and 92%.

And the “Population Pyknosed Nuclei (%)” value [3]?
The value was 13%.

And the “Population Tubulin-Different-Phenotype (%)” value [3]?
The value was 24% and 22%.

And the “Total Cell Count” value [3]?
The value was 595 and 423.

And the “Population Apoptotic (%)” value [4]?
Its value is 37% and 58%.

What about the “Population Fragmented Nuclei (%)” value [4] of the same molecule?
The value was 5% and 8%.

And the “Population Healthy Nuclei (%)” value [4]?
The value was 69% and 72%.

And the “Population Hoechst High Intensity Objects (%)” value [4]?
The value was 7% and 6%.

And the “Population Membrane Permeable-Phenotype (%)” value [4]?
Its value is 0%.

And the “Population Mitochondria Different-Phenotype (%)” value [4]?
Its value is 74% and 78%.

What about the “Population Mitotic Cells (%)” value [4] of the same molecule?
Its value is 62% and 41%.

What about the “Population Normal (%)” value [4] of the same molecule?
The value was 92% and 93%.

What about the “Population Pyknosed Nuclei (%)” value [4] of the same molecule?
The value was 24% and 19%.

What about the “Population Tubulin-Different-Phenotype (%)” value [4] of the same molecule?
Its value is 71% and 69%.

And the “Total Cell Count” value [4]?
The value was 392 and 401.

And the “Population Apoptotic (%)” value [5]?
The value was 22% and 17%.

And the “Population Fragmented Nuclei (%)” value [5]?
The value was 12%.

What about the “Population Healthy Nuclei (%)” value [5] of the same molecule?
The value was 80%.

And the “Population Hoechst High Intensity Objects (%)” value [5]?
The value was 2% and 4%.

What about the “Population Membrane Permeable-Phenotype (%)” value [5] of the same molecule?
Its value is 0%.

And the “Population Mitochondria Different-Phenotype (%)” value [5]?
The value was 19% and 24%.

What about the “Population Mitotic Cells (%)” value [5] of the same molecule?
Its value is 77% and 82%.

And the “Population Normal (%)” value [5]?
Its value is 97% and 95%.

What about the “Population Pyknosed Nuclei (%)” value [5] of the same molecule?
Its value is 6% and 7%.

And the “Population Tubulin-Different-Phenotype (%)” value [5]?
Its value is 17% and 21%.

What about the “Total Cell Count” value [5] of the same molecule?
Its value is 995 and 643.

What about the “Population Apoptotic (%)” value [6] of the same molecule?
Its value is 43% and 46%.

What about the “Population Fragmented Nuclei (%)” value [6] of the same molecule?
The value was 9% and 11%.

And the “Population Healthy Nuclei (%)” value [6]?
Its value is 74%.

And the “Population Hoechst High Intensity Objects (%)” value [6]?
Its value is 7% and 8%.

And the “Population Membrane Permeable-Phenotype (%)” value [6]?
The value was 0%.

And the “Population Mitochondria Different-Phenotype (%)” value [6]?
Its value is 72% and 71%.

And the “Population Mitotic Cells (%)” value [6]?
Its value is 56% and 53%.

And the “Population Normal (%)” value [6]?
Its value is 92% and 91%.

And the “Population Pyknosed Nuclei (%)” value [6]?
Its value is 16% and 14%.

And the “Population Tubulin-Different-Phenotype (%)” value [6]?
Its value is 69% and 59%.

What about the “Total Cell Count” value [6] of the same molecule?
Its value is 489 and 437.
